KCNQ1 block: human KCNQ1 channel inhibition. P51787. CHO-K1 KCNQ1, FluxOR thallium flux fluorescence; active compounds read high. B-score at 10 µM. 1.3% of 310,000 active;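 active = compounds whose thallium flux B-score, printed positive for inhibition, exceeds three library SD while starting fluorescence stays within three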;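 note: channel opened by potassium depolarization with thallium stimulus after 20 min compound exposure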
KCNK9 block: inhibitors of human KCNK9 two-pore domain potassium channel; HEK293 KCNK9, FluxOR thallium flux fluorescence; active compounds read low; Q9NPC2; 1.2% of 310,000 active; B-score at 10 µM;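 active = ratio B-score over 3 SD below the library mean, with starting fluorescence within 5 SD of its mean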;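 note: negative B-score means less thallium flux so channel inhibition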
Target sequence (Q9NPC2 whole entry, looked up, the tested form may be a part): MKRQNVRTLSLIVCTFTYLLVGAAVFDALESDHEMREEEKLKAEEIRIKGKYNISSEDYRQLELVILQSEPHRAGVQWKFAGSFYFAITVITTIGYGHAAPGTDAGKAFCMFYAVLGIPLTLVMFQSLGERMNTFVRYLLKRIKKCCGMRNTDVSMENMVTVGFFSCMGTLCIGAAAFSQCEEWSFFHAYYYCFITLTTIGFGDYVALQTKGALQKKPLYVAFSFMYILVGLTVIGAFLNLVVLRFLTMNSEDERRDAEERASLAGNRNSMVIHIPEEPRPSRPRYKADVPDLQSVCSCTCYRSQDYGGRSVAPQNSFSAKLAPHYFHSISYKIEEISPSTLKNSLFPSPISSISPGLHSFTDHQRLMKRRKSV
KCNK3 block: human KCNK3 channel inhibition, primary screen. 0.84% of 340,000 active. CHO-KCNK3 thallium flux, FluxOR fluorescence; active compounds read low. B-score at 10 µM;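 active = B-score under library mean minus 4 SD, starting fluorescence ratio at most library mean plus 5 SD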;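 note: more negative B-score means stronger inhibition of thallium flux through KCNK3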
KCNQ1 pot: human KCNQ1 channel potentiation or activation; 0.35% of 310,000 active; B-score at 10 µM; CHO-K1 KCNQ1, thallium flux FluxOR fluorescence; active compounds read high; P51787;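 active = fluorescence ratio B-score, a plate-corrected score, at least three library SD, with initial intensity B-score within 5 SD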
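Test system: CHO-K1 cells stably expressing KCNQ1 / Medium: assay buffer / Also added: depolarizing K+/Tl+ stimulus, K2SO4 and Tl2SO4 each 12.5 mM in 5x stock / Incubation: 90 min dye loading and 20 min compound exposure, both at room temperature / Signal: thallium influx via FluxOR fluorescence, kinetic imaging / Evaluation: B score of baseline-normalized fluorescence ratio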
hERG protect: shields human hERG channel from block by proarrhythmic agents; CHO-hERG, FluxOR thallium flux, dofetilide IC70 present; activation (rescue from dofetilide block), less the hit threshold, % at 10 µM; 0.51% of 310,000 active;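 active = activation above the mean of controls blocked by dofetilide plus 5 SD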;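 note: thallium influx through hERG after potassium depolarization seen as dye fluorescence rise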
Kir21 block: inhibitors of mouse Kir2.1 inward-rectifier potassium channel | P35561 | HEK293-Kir2.1, FluxOR thallium flux fluorescence; active compounds read low | B-score at 10 µM | 0.85% of 310,000 active;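 active = fluorescence ratio B-score at or below minus 3 SD of library scores, with starting-brightness B-score within 2 SD, cut at about -4.2 in these data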;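 note: channel flux triggered by added potassium and thallium sulfate stimulus; B-score of peak minus minimum fluorescence over baseline after thallium stimulus; more negative B-score means stronger Kir2.1 block with less thallium influx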
Numbers stand for hits. Shown are actives, neighbours in structure and some others; about 3.7% of the full set was active somewhere.

For O=C(Cc1ccc(F)cc1)Nc1ccccc1Sc1ccccc1 the results were KCNQ1 block inactive, KCNK9 block inactive, KCNK3 block inactive, KCNQ1 pot inactive, hERG protect inactive and Kir21 block -6.3.
For CCCCNc1c(-c2cccc(-c3ccc(OC)cc3)c2)nc2ccc(C)cn12 the results were KCNQ1 block 7, KCNK9 block inactive, KCNK3 block inactive, KCNQ1 pot inactive, hERG protect inactive and Kir21 block inactive.
CCOc1ccccc1NC(=O)CNS(=O)(=O)c1ccc2nc(C)sc2c1 was read as KCNQ1 block inactive, KCNK9 block inactive, KCNK3 block inactive, KCNQ1 pot inactive, hERG protect inactive and Kir21 block inactive.
For CC[n+]1c(/C=C/N(C)c2ccccc2)oc2ccccc21 the results were KCNQ1 block 8, KCNK9 block inactive, KCNK3 block inactive, KCNQ1 pot inactive, hERG protect inactive and Kir21 block inactive.
`CCCCCn1c(CN2CCN(c3cccc(Cl)c3)CC2)nc2c1c(=O)n(C)c(=O)n2C` gave KCNQ1 block inactive, KCNK9 block inactive, KCNK3 block inactive, KCNQ1 pot inactive, hERG protect inactive and Kir21 block inactive.
For COc1cc2c(cc1OC)C(c1ccc(Br)cc1)CC(=O)N2 (centres undefined) the results were KCNQ1 block inactive, KCNK9 block inactive, KCNK3 block inactive, KCNQ1 pot inactive, hERG protect inactive and Kir21 block inactive.
Screening Cc1cc(C)n(-c2ccc(C)c(Cl)c2)n1 returned KCNQ1 block inactive, KCNK9 block inactive, KCNK3 block inactive, KCNQ1 pot inactive, hERG protect inactive and Kir21 block inactive.
`O=c1c2ccccc2[nH]c(=S)n1CCc1ccccc1` gave KCNQ1 block inactive, KCNK9 block inactive, KCNK3 block inactive, KCNQ1 pot 17, hERG protect 20 and Kir21 block inactive.
Cc1ccc(OCCCNC2CCCC2)cc1 was read as KCNQ1 block inactive, KCNK9 block inactive, KCNK3 block inactive, KCNQ1 pot inactive, hERG protect inactive and Kir21 block inactive.
Screening COC(=O)[C@H](C(C)C)N(Cc1ccccc1)S(=O)(=O)CCN1CCCC1 returned KCNK3 block inactive.
`COc1cccc(OCC(=O)NNC(=O)C(=O)Nc2ccc(OC)cc2OC)c1` gave KCNQ1 block inactive, KCNK9 block inactive, KCNK3 block inactive, KCNQ1 pot 11, hERG protect 22.8 and Kir21 block inactive.
For Cc1nc(-c2c(C(F)(F)F)noc2-c2ccc(O)cc2O)cs1 the results were KCNQ1 block inactive, KCNK9 block inactive, KCNK3 block inactive, KCNQ1 pot inactive, hERG protect inactive and Kir21 block inactive.
For COc1ccc(C2CC(=O)Oc3c(C(CCN4CCCC(C)C4)c4ccc(N(C)C)cc4)c(OC)cc(OC)c32)cc1 (centres undefined) the results were KCNQ1 block 7, KCNK9 block inactive, KCNK3 block inactive, KCNQ1 pot inactive, hERG protect inactive and Kir21 block inactive.
Screening CSc1ccccc1C(=O)OCC(=O)Nc1ccc(N2CCOCC2)cc1 returned KCNK3 block inactive.
COc1ccc(S(=O)(=O)Cc2ccc(C(=O)NC3CCCCC3)o2)cc1 was read as KCNQ1 block inactive, KCNK9 block inactive, KCNK3 block inactive, KCNQ1 pot inactive, hERG protect inactive and Kir21 block inactive.
For COc1ccc(CN2CCNC(=O)C2CC(=O)N(C)Cc2ccon2)c(OC)c1 (centres undefined) the results were KCNQ1 block 6, KCNK9 block inactive, KCNK3 block inactive, KCNQ1 pot inactive, hERG protect inactive and Kir21 block inactive.
O=C(CNc1cccc([N+](=O)[O-])c1)N/N=C/c1ccc(F)cc1 was read as KCNQ1 block inactive, KCNK9 block inactive, KCNK3 block inactive, KCNQ1 pot inactive, hERG protect 9.9 and Kir21 block inactive.
`N#Cc1ccc(NC(=O)Nc2ccc(Oc3ccc(NC(=O)Nc4ccc(C#N)cc4)cc3)cc2)cc1` gave KCNQ1 block 9, KCNK9 block inactive, KCNK3 block inactive, KCNQ1 pot inactive, hERG protect inactive and Kir21 block inactive.
For O=C(Cc1cccs1)Nc1nc(-c2ccc(F)c(F)c2)cs1 the results were KCNQ1 block inactive, KCNK9 block inactive, KCNK3 block inactive, KCNQ1 pot inactive, hERG protect inactive and Kir21 block inactive.
For CCS(=O)(=O)Nc1ccc(C2=NN(S(C)(=O)=O)C(c3cccs3)C2)cc1 (centres undefined) the results were KCNQ1 block inactive, KCNK9 block inactive, KCNK3 block inactive, KCNQ1 pot inactive, hERG protect inactive and Kir21 block inactive.
Screening Cc1ccc(C)c(Oc2cc(NC(=O)CCCn3nc(C)c([N+](=O)[O-])c3C)cc([N+](=O)[O-])c2)c1 returned KCNQ1 block inactive, KCNK9 block -7.7, KCNK3 block inactive, KCNQ1 pot inactive, hERG protect inactive and Kir21 block inactive.
`O=C(CSCc1c(F)cccc1Cl)NCCSCc1ccco1` gave KCNQ1 block inactive, KCNK9 block inactive, KCNK3 block inactive, KCNQ1 pot inactive, hERG protect inactive and Kir21 block inactive.
Screening Cc1nonc1C1CCCN1Cc1nc(-c2ccccc2Cl)oc1C (centres undefined) returned KCNQ1 block inactive, KCNK9 block inactive, KCNK3 block inactive, KCNQ1 pot inactive, hERG protect inactive and Kir21 block inactive.
For C=CCNc1nc(Nc2ccc([N+](=O)[O-])cc2)nc(OC)n1 the results were KCNQ1 block inactive, KCNK9 block inactive, KCNK3 block inactive, KCNQ1 pot inactive, hERG protect inactive and Kir21 block inactive.
`CCc1ccc(/C=N/NC(=O)c2cc(-c3ccccc3OC)nc3ccccc23)s1` gave KCNQ1 block 6, KCNK9 block inactive, KCNK3 block inactive, KCNQ1 pot inactive, hERG protect inactive and Kir21 block inactive.
`Fc1cccc2sc(Nc3nc4cc5c(cc4s3)OCO5)nc12` gave KCNQ1 block inactive, KCNK9 block inactive, KCNK3 block inactive, KCNQ1 pot inactive, hERG protect 13 and Kir21 block inactive.
Screening O=C1NC(=S)SC1=C1CCCCCC1 returned KCNQ1 block inactive, KCNK9 block inactive, KCNK3 block inactive, KCNQ1 pot 63, hERG protect 27 and Kir21 block inactive.
Screening O=C(C[C@H]1C/C=C\CC[C@H](Cc2ccc(F)cc2)C(=O)OC[C@@H](Cc2c[nH]c3ccccc23)NC1=O)NCCO returned KCNK3 block inactive.
CC(=O)Nc1nc2c(F)cccc2s1 was read as KCNQ1 block inactive, KCNK9 block inactive, KCNK3 block inactive, KCNQ1 pot 18, hERG protect inactive and Kir21 block inactive.
For COc1ccc(-n2c(=S)[nH]c3cc(C(=O)N4CCN(c5ccccc5)CC4)ccc3c2=O)cc1 the results were KCNQ1 block inactive, KCNK9 block inactive, KCNK3 block inactive, KCNQ1 pot inactive, hERG protect inactive and Kir21 block inactive.
COc1nc(-c2ccccc2)cc(C(F)(F)F)n1 was read as KCNQ1 block inactive, KCNK9 block inactive, KCNK3 block inactive, KCNQ1 pot inactive, hERG protect 4.7 and Kir21 block inactive.
